Series [1] is described as follows: Degradation half life in rat plasma at 1000 ng/ml by LC-MS/MS analysis. It counts as ADME, cell-free. In a few lines:
(§1)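 Pooled human plasma (3 donors) or pooled male Sprague-Dawley rat plasma, thawed at 37°C. Spiked to a nominal 1000 ng/mL final (0.2% DMSO, 0.4% acetonitrile final) and incubated at 37°C. Aliquots were snap-frozen at time points over 4 h (n=3 per time point). Quantified by LC-MS against a same-species blank-plasma calibration with a leucine enkephalin internal standard.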

Series [2] in a line: Degradation half life in human plasma at 1000 ng/ml by LC-MS/MS analysis. Type of series: ADME, cell-free. The essentials:
as §1

The target of series [3] is T1, Sodium- and chloride-dependent glycine transporter 2 (Homo sapiens, UniProt Q9Y345).
T1 sequence (Q9Y345 whole entry): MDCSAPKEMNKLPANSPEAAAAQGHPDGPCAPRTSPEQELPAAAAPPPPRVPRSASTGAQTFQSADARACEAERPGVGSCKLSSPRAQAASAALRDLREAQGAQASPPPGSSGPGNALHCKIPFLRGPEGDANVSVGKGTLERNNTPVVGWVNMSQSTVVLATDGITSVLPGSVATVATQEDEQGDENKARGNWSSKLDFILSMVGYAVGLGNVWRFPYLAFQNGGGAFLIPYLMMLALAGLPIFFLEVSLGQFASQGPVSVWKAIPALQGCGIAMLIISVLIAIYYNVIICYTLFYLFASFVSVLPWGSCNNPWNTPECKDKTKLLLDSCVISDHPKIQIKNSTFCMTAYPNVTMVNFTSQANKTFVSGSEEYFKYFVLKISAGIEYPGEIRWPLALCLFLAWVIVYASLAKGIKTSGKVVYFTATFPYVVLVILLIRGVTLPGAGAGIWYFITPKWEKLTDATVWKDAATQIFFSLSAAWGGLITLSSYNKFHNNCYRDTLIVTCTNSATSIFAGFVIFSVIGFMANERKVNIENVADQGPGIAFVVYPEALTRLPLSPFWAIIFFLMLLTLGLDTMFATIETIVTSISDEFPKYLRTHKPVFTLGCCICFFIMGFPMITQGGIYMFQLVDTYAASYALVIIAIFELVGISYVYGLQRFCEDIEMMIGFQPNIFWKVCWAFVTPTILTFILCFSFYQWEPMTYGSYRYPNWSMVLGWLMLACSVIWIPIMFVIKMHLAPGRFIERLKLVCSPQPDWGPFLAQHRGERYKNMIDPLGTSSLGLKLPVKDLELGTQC
Nature of the series: Inhibition of recombinant human GlyT2a expressed in Xenopus laevis oocytes assessed as reduction in channel current by two-electrode voltage clamp electrophysiology. It counts as cell-based. On the technique in general: Two-electrode voltage clamp holds a large cell at a set potential and records current.

Series [4] deals with Cannabinoid receptor 2 (Homo sapiens) (UniProt P34972). Description: Antagonist activity at human CB2 receptor.
Cannabinoid receptor 2 (Homo sapiens), sequence (P34972 whole entry): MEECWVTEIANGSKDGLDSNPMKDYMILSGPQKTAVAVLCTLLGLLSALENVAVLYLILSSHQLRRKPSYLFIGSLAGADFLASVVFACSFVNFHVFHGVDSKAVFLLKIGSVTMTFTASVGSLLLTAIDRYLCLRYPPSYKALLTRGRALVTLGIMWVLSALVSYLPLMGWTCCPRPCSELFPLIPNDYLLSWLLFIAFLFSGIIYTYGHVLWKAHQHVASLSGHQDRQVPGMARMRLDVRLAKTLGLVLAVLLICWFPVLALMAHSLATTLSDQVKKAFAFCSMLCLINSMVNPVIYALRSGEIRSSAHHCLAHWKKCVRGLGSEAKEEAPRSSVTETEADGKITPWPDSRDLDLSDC
A short description of series [5]: AUC (0 to 24 hrs) in Sprague-Dawley rat brain at 27.5 mg/kg, ip by UPLC analysis. Type of series: ADME, organism-based. Also noted: time < 24 hr, dose 27.5 mg/kg, route intraperitoneal. Particulars: in vivo. The essentials:
(§2)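 Male Sprague-Dawley rats (250–306 g) got one ip dose of a suspension (10% v/v DMSO, 1% solutol HS-15 in 50 mM PBS, pH 7.4). Terminal cardiac-puncture heparinised plasma and whole brain were sampled over 24 h, n=3 rats per time point. Samples were extracted by protein precipitation and read by UPLC-MS/MS in positive ESI MRM with a diazepam internal standard. Parameters are non-compartmental; the time-averaged B/P comes from AUC0-24h.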

Series [6] in a line: Ratio of drug uptake in Sprague-Dawley rat brain to plasma at 27.5 mg/kg, ip after 1 hr by UPLC analysis. Particulars: read-out: BPR. It counts as ADME, organism-based. The essentials:
as §2

A short description of series [7]: Unbound brain concentration in Sprague-Dawley rat at 27.5 mg/kg, ip after 4.2 hrs by UPLC analysis. Type of series: ADME, organism-based. Particulars: in vivo. The essentials:
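Brains from male Sprague-Dawley rats were homogenised in isotonic pH 7.4 PBS to 0.11 g tissue/mL, spiked, and ultracentrifuged at 37°C and 223,000 x g for 4.2 h (n = 4). Unspun aliquots held at 37°C gave Ctotal; LC-MS was the read-out. Fraction bound was applied to the brain Cmax from a single 27.5 mg/kg ip dose to estimate unbound concentration.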

In a further series the test system is Rattus norvegicus. Description: Analgesic activity in Sprague-Dawley rat model of neuropathic pain assessed as reduction in allodynia at 3 mg/kg, ip administered as single dose measured after 90 mins post injection. Type of series: functional, organism-based. The essentials: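 Male Sprague-Dawley rats were tested 14 days after nerve-constriction surgery. Mechanical paw withdrawal threshold was measured with von Frey filaments (0.4–15.1 g) by the up-down method, bounded at 0.2 and 15 g. Rats got a single ip injection with vehicle of 1% DMSO, 10% Solutol HS15 in 0.9% saline. Testing ran at 15–360 min post-injection with Bonferroni comparisons against vehicle.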

A short description of series [8]: Toxicity in Sprague-Dawley rat model of neuropathic pain assessed as incidence of localized pain rat 30 mg/kg, ip administered as single dose measured up to 15 mins post injection. Type of series: organism-based. To be noted: in vivo, 0.25 h.
Series [9] has as its target Voltage-dependent L-type calcium channel subunit alpha-1D (Homo sapiens) (UniProt Q01668). Nature of the series: Inhibition of human CaV1.3 at 1 uM.

Active and inactive are the calls of the source.

Voltage-dependent L-type calcium channel subunit alpha-1D (Homo sapiens), sequence (Q01668 whole entry): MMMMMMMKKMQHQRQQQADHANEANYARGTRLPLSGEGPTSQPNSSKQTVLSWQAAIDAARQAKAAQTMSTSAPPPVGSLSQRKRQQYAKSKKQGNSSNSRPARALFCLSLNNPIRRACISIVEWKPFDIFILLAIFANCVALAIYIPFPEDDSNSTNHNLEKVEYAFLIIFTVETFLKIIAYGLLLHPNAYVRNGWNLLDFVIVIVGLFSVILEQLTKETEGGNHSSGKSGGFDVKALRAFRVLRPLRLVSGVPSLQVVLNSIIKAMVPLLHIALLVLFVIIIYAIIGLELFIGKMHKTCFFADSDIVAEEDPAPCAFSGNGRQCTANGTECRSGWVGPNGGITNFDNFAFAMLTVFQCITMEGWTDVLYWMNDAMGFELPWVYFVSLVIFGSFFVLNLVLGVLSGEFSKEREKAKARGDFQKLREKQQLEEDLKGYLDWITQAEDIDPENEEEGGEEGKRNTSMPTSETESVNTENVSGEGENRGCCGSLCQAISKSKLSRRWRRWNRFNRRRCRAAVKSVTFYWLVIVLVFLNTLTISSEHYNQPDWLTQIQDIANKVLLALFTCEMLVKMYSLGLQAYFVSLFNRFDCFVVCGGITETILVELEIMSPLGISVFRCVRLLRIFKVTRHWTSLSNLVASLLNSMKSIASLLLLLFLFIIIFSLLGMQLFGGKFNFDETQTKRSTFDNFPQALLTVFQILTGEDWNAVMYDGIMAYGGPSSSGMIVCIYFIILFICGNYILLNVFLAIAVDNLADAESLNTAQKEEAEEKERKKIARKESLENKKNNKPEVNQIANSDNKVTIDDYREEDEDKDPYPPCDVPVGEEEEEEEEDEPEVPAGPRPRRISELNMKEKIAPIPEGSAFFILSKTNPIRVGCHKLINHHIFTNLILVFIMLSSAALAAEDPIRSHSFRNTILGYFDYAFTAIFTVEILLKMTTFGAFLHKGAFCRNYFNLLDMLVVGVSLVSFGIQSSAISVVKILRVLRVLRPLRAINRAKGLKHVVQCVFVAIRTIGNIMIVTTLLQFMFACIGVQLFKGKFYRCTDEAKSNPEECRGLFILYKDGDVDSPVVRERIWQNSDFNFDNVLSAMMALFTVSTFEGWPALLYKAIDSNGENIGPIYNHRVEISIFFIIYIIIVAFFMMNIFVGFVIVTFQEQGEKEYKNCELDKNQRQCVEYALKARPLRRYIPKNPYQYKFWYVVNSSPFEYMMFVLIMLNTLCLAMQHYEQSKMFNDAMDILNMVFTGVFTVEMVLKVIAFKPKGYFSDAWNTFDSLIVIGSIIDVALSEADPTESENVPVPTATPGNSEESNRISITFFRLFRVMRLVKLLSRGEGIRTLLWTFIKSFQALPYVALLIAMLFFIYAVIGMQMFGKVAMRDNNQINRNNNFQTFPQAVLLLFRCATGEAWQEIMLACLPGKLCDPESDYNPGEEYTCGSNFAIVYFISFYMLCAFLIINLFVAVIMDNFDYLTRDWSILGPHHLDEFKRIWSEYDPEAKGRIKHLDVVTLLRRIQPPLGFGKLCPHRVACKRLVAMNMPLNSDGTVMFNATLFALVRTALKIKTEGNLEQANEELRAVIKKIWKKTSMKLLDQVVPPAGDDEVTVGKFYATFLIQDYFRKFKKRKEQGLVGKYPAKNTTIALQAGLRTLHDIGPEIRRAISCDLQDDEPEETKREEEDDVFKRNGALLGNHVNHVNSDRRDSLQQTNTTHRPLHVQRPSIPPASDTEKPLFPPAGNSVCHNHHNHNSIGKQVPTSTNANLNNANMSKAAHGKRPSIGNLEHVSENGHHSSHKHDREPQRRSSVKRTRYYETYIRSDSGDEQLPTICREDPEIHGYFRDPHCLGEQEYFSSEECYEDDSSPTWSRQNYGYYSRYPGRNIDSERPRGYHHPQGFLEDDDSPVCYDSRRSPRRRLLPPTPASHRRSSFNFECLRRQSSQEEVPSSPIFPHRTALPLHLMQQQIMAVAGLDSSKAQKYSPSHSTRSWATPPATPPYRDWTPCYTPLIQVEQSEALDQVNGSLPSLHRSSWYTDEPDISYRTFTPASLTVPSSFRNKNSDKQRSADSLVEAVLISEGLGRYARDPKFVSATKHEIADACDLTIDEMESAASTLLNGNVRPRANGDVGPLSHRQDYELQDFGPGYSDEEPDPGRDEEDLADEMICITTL

In the case of `CCCCCCCC/C=C\CCCCCCCC(=O)N[C@H](CCCCN)C(=O)O.Cl`, the t1/2 in series [1] and in series [2] was above 17.03 h each time. In series [3], the IC50 (commonly the concentration needed to halve the response being measured) came to 48.3 nM. Besides, the inhibition entry in series [4] and in series [9] was “inactive” in each case. Besides, the AUC in series [5] came to 38479 ng·h/g. Besides, in [6], the Kp at 1 h is 0.08. Further, the “Drug uptake(free)” value in [7] was determined as 90 nM. The outcome with Rattus norvegicus was Active. In addition, the Activity result in series [8] is given as “Toxic”.

Values taken from ChEMBL document CHEMBL4480400, “Development of an N-Acyl Amino Acid That Selectively Inhibits the Glycine Transporter 2 To Produce Analgesia in a Rat Model of Chronic Pain” (J Med Chem, 2019).
